Reference: ChEMBL document CHEMBL4270633, “Discovery of novel vinyl sulfone derivatives as anti-tumor agents with microtubule polymerization inhibitory and vascular disrupting activities” (Eur J Med Chem, 2018)
Activity calls are given as the source filed them. The calls are words filed in the database; no cut-off is given here.

Key:
[1] = system: K562; assay: Cell cycle arrest in human K562 cells assessed as accumulation at G1 phase at 0.05 uM after 48 hrs by propidium iodide staining based flow cytometry (reference value: 60.77%); type: functional
[2] = system: K562; assay: Cell cycle arrest in human K562 cells assessed as accumulation at G2 phase at 0.1 uM after 48 hrs by propidium iodide staining based flow cytometry (reference value: 9.1%); type: functional
[3] = system: HUVEC; assay: Antivascular activity against HUVEC assessed as reduction in tube formation at 005 to 0.2 uM after 6 hrs by inverted microscopic based matrigel method; type: functional, cell-based; settings: Homo sapiens
In short: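 Matrigel thawed at 4 °C overnight and polymerized 30 min at 37 °C. HUVECs in DMEM seeded at 50,000 cells/well, then exposed to compound or vehicle for 6 h at 37 °C. Tube morphology examined by inverted microscopy.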

[4] = system: K562; assay: Induction of apoptosis in human K562 cells at 0.2 uM after 48 hrs by Annexin V-FITC/propidium iodide staining based flow cytometry (reference value: 1.46%); type: functional
In short: (§1)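 K562 cells treated 48 h at 0, 0.05, 0.1, 0.2 µM or 0, 0.005, 0.010, 0.020 µM. Washed in PBS, resuspended in Annexin V binding buffer and stained 15 min in the dark. Early plus late apoptotic fractions quantified by flow-cytometric quadrant analysis.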

[5] = system: K562; assay: Cell cycle arrest in human K562 cells assessed as accumulation at G2/M phase after 48 hrs by propidium iodide staining based flow cytometry; type: functional
[6] = system: H22; assay: Antitumor activity against mouse H22 cells implanted in ICR mouse assessed as tumor growth inhibition at 15 mg/kg, iv administered once daily for 21 consecutive days relative to control; type: functional; settings: read-out: TGI
In short: (§2)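 Male ICR mice, five weeks old, inoculated s.c. in the right flank with 1 × 10^6 H22 cells. After one day, randomized into groups of six. Given i.v. 15 or 30 mg/kg daily for 21 days in 10% DMF/2% Tween 80/88% saline, or 8 mg/kg every 2 days; vehicle control given i.v. Tumors excised and weighed; inhibition (%) = (1 − treated/control mean tumor weight) × 100.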

[7] = system: K562; assay: Cell cycle arrest in human K562 cells assessed as accumulation at S phase at 0.2 uM after 48 hrs by propidium iodide staining based flow cytometry (reference value: 30.13%); type: functional
[8] = system: K562; assay: Induction of apoptosis in human K562 cells at 0.05 uM after 48 hrs by Annexin V-FITC/propidium iodide staining based flow cytometry (reference value: 1.46%); type: functional; in short: as §1
[9] = system: K562; assay: Cell cycle arrest in human K562 cells assessed as accumulation at S phase at 0.1 uM after 48 hrs by propidium iodide staining based flow cytometry (reference value: 30.13%); type: functional
[10] = system: K562; assay: Induction of apoptosis in human K562 cells at 0.1 uM after 48 hrs by Annexin V-FITC/propidium iodide staining based flow cytometry (reference value: 1.46%); type: functional; in short: as §1
[11] = system: K562; assay: Cell cycle arrest in human K562 cells assessed as accumulation at G1 phase at 0.2 uM after 48 hrs by propidium iodide staining based flow cytometry (reference value: 60.77%); type: functional
[12] = system: K562; assay: Antiproliferative activity against human K562 cells after 72 hrs by MTT assay; type: functional, cell-based; settings: K562, 72 h
In short: (§3)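 Cells seeded and held 24 h at 37 °C, 5% CO2, then exposed to a concentration series in medium with 0.1% DMSO for 72 h. MTT (5 mg/mL in PBS) added for 4 h and OD read at 490 nm. IC50 taken from dose-response curves; mean ± SD of at least three independent experiments.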

[13] = system: Mus musculus; assay: Toxicity in ICR mouse implanted with mouse H22 cells assessed as decrease in body weight at 15 to 30 mg/kg, iv administered once daily for 21 consecutive days; type: organism-based; settings: in vivo
In short: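 H22 s.c. allograft in male ICR mice, groups of six. Dosing i.v. at 15 or 30 mg/kg once daily for 21 days (10% DMF/2% Tween 80/88% saline), or 8 mg/kg once every 2 days. Body weight recorded every 2 days.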

[14] = system: K562; assay: Cell cycle arrest in human K562 cells assessed as accumulation at G1 phase at 0.1 uM after 48 hrs by propidium iodide staining based flow cytometry (reference value: 60.77%); type: functional
[15] = system: HepG2; assay: Antiproliferative activity against human HepG2 cells after 72 hrs by MTT assay; type: functional, cell-based; settings: HepG2, 72 h; in short: as §3
[16] = Inhibition of porcine brain tubulin polymerization after 30 mins by spectrophotometric method; parameters: species or system Sus scrofa
In short: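 Purified tubulin (2 mg/mL) in PEM buffer (80 mM PIPES pH 6.9, 0.5 mM EGTA, 2 mM MgCl2, 15% glycerol), preincubated on ice with compound or DMSO vehicle, then GTP added. Absorbance at 340 nm followed at 37 °C for 30 min. IC50 derived from area under the polymerization curve.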

[17] = system: H22; assay: Antitumor activity against mouse H22 cells implanted in ICR mouse assessed as tumor growth inhibition administered iv once daily for 21 consecutive days; type: functional, organism-based; in short: as §2
[18] = system: K562; assay: Cell cycle arrest in human K562 cells assessed as accumulation at G2 phase at 0.2 uM after 48 hrs by propidium iodide staining based flow cytometry (reference value: 9.1%); type: functional
[19] = system: K562; assay: Cell cycle arrest in human K562 cells assessed as accumulation at S phase at 0.05 uM after 48 hrs by propidium iodide staining based flow cytometry (reference value: 30.13%); type: functional
[20] = system: A549; assay: Antiproliferative activity against human A549 cells after 72 hrs by MTT assay; type: functional, cell-based; settings: A549, 72 h; in short: as §3
[21] = system: K562; assay: Induction of apoptosis in human K562 cells after 48 hrs by Annexin V-FITC/propidium iodide staining based flow cytometry; type: functional, cell-based; in short: as §1
[22] = system: K562; assay: Cell cycle arrest in human K562 cells assessed as accumulation at G2 phase at 0.05 uM after 48 hrs by propidium iodide staining based flow cytometry (reference value: 9.1%); type: functional
[23] = system: HUVEC; assay: Antivascular activity against HUVEC assessed as reduction in wound closure after 24 hrs by phase contrast microscopic method; type: functional, cell-based; settings: Homo sapiens
In short: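 Scratch wounds made with a sterile 200 µL pipette tip, then treated at 0.05, 0.10, 0.20 µM or 0.005, 0.010, 0.020 µM. Phase-contrast images taken at 0 h and 24 h after treatment.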

[24] = system: K562; assay: Disruption of microtubule network in human K562 cells after 24 hrs by DAPI staining based immunofluorescent microscopic method; type: cell-based
In short: (§4)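 K562 cells exposed for 24 h to 0.1% DMSO vehicle or to 0.05, 0.10, 0.20 µM or 0.005, 0.010, 0.020 µM. Fixed in 4% paraformaldehyde, blocked with goat serum 20 min at room temperature, then anti-α-tubulin antibody 2 h at 37 °C. Fluorescent antibody staining, DAPI nuclear counterstain, fluorescence microscopy.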

[25] = system: H22; assay: Antitumor activity against mouse H22 cells implanted in ICR mouse assessed as tumor growth inhibition at 30 mg/kg, iv administered once daily for 21 consecutive days relative to control; type: functional; settings: read-out: TGI; in short: as §2
[26] = system: K562; assay: Cell cycle arrest in human K562 cells assessed as accumulation at G1 phase at 0.005 uM after 48 hrs by propidium iodide staining based flow cytometry (reference value: 41.08%); type: functional
[27] = system: K562; assay: Cell cycle arrest in human K562 cells assessed as accumulation at S phase at 0.005 uM after 48 hrs by propidium iodide staining based flow cytometry (reference value: 49.41%); type: functional
[28] = system: K562; assay: Induction of apoptosis in human K562 cells at 0.005 uM after 48 hrs by Annexin V-FITC/propidium iodide staining based flow cytometry (reference value: 1.46%); type: functional; in short: as §1
[29] = system: K562; assay: Cell cycle arrest in human K562 cells assessed as accumulation at G1 phase at 0.01 uM after 48 hrs by propidium iodide staining based flow cytometry (reference value: 41.08%); type: functional
[30] = system: K562; assay: Cell cycle arrest in human K562 cells assessed as accumulation at G2 phase at 0.005 uM after 48 hrs by propidium iodide staining based flow cytometry (reference value: 9.51%); type: functional
[31] = system: K562; assay: Induction of apoptosis in human K562 cells at 0.01 uM after 48 hrs by Annexin V-FITC/propidium iodide staining based flow cytometry (reference value: 1.46%)
[32] = system: K562; assay: Antiproliferative activity against human K562 cells at 1 uM after 72 hrs by MTT assay; type: functional, cell-based
[33] = system: K562; assay: Disruption of microtubule network in human K562 cells at 0.005 to 0.02 uM after 24 hrs by DAPI staining based immunofluorescent microscopic method; type: cell-based; in short: as §4
[34] = system: K562; assay: Cell cycle arrest in human K562 cells assessed as accumulation at S phase at 0.02 uM after 48 hrs by propidium iodide staining based flow cytometry (reference value: 49.41%); type: functional
[35] = system: K562; assay: Cell cycle arrest in human K562 cells assessed as accumulation at G2 phase at 0.02 uM after 48 hrs by propidium iodide staining based flow cytometry (reference value: 9.51%); type: functional
[36] = system: K562; assay: Cell cycle arrest in human K562 cells assessed as accumulation at G1 phase at 0.02 uM after 48 hrs by propidium iodide staining based flow cytometry (reference value: 41.08%); type: functional
[37] = system: K562; assay: Cell cycle arrest in human K562 cells assessed as accumulation at S phase at 0.01 uM after 48 hrs by propidium iodide staining based flow cytometry (reference value: 49.41%); type: functional
[38] = system: K562; assay: Induction of apoptosis in human K562 cells at 0.02 uM after 48 hrs by Annexin V-FITC/propidium iodide staining based flow cytometry (reference value: 1.46%); type: functional; in short: as §1
[39] = system: K562; assay: Cell cycle arrest in human K562 cells assessed as accumulation at G2 phase at 0.01 uM after 48 hrs by propidium iodide staining based flow cytometry (reference value: 9.51%); type: functional

Compound: COc1ccc(/C=C/S(=O)(=O)c2cc(OC)c(OC)c(OC)c2)cc1N
- Activity [1]: 53.07%
- Activity [2]: 16.15%
- Activity [3]: Active
- Activity [4]: 49.29%
- Activity [5]: Dose-dependent effect
- inhibition in vivo at 15 mg/kg [6]: 53.4%
- Activity [7]: 38.31%
- Activity [8]: 17.88%
- Activity [9]: 36.7%
- Activity [10]: 22.65%
- Activity [11]: 39.7%
- IC50 [12]: 128 nM
- Activity [13]: Non-Toxic
- Activity [14]: 47.15%
- IC50 [15]: 217 nM
- IC50 [16]: 4250 nM
- TGI [17]: Dose-dependent effect
- Activity [18]: 21.99%
- Activity [19]: 33.88%
- IC50 [20]: 606 nM
- Activity [21]: Dose-dependent effect
- Activity [22]: 13.05%
- Activity [23]: Dose-dependent effect
- Activity [24]: Dose-dependent effect
- inhibition in vivo at 30 mg/kg [25]: 65.4%

Compound: COc1ccc(/C=C\c2cc(OC)c(OC)c(OC)c2)cc1O [COMBRETASTATIN A4]
- Activity [26]: 46.14%
- Activity [27]: 40.02%
- Activity [28]: 25.28%
- Activity [29]: 61.16%
- Activity [30]: 13.84%
- Activity [31]: 53.05%
- Activity [32]: Active
- inhibition in vivo at 15 mg/kg [6]: 45%
- Activity [33]: Active
- Activity [34]: 18.54%
- IC50 [12]: 21 nM
- Activity [35]: 24.95%
- Activity [36]: 56.51%
- Activity [37]: 16.25%
- IC50 [15]: 12 nM
- IC50 [16]: 2170 nM
- Activity [38]: 63.05%
- IC50 [20]: 37 nM
- Activity [39]: 22.59%
- Activity [21]: Dose-dependent effect
- Activity [23]: Dose-dependent effect
- inhibition in vivo at 30 mg/kg [25]: 56.7%
